For test [1], the system named is VEGF (v107 / receptor binding site). Kind of test: STD competition assay with peptide v107. The settings on record: 1 mM baicalin, 10 μM VEGF, 298 K, 50 and 100 μM v107.
A further test concerns VEGF11−109 (VEGF). Description: STD and WaterLOGSY ligand-observed NMR binding experiments. The settings on record: STD, 1 mM baicalin, 10 μM VEGF, 298 K. The method, boiled down: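 Ligand‑observed STD and WaterLOGSY were run with 10 μM VEGF and 0.5 or 1 mM test compound in 25 mM sodium phosphate pH 7.0, 50 mM NaCl, […], at 37, 25 or 5 °C on 600/500 MHz spectrometers. On‑resonance saturation targeted the aliphatic protein region (STD) or the water signal (WaterLOGSY). Binding was judged from ligand STD/WaterLOGSY signals.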

The target of test [2] is T1, methyl‐13C‐Met‐labeled VEGF (Homo sapiens, UniProt P15692).
T1 sequence (P15692 217-315): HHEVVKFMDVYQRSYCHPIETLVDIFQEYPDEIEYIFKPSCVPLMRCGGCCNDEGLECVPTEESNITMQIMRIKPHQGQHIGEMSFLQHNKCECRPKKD
Description: Protein-observed CSP with methyl‐13C‐Met‐labeled VEGF. Type of test: binding. The gist of the method:
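Methyl‑13C‑Met‑labeled VEGF at 30 μM in 25 mM sodium phosphate pH 7.0, 50 mM NaCl, 10% D2O, usually at 45 °C. 1H–13C HSQC used 256×96 points with 8 scans per increment. 13C‑decoupled‑13C‑filtered 1D 1H spectra used 2048 points and 128 scans. KD came from ligand‑titration chemical shift perturbations.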

The values that follow come from PMC5063151 (Chemmedchem, 2015).

As to `O=C(O)[C@H]1O[C@@H](Oc2cc3oc(-c4ccccc4)cc(=O)c3c(O)c2O)[C@H](O)[C@@H](O)[C@@H]1O` [baicalin], the “STD competition with v107 (reduction of ligand STD signals)” value in test [1] was “baicalin and v107 compete for the same binding site”. Further, the “Binding of isolated compound to VEGF” value with VEGF11−109 (VEGF) is listed as “able to bind VEGF”. Take `O=c1c(O[C@@H]2O[C@H](CO)[C@@H](O)[C@H](O)[C@H]2O)c(-c2ccc(O)c(O)c2)oc2cc(O)cc(O)c12` [quercetin‐3‐β‐glucoside]: the “Methionine perturbations on 13C‐filtered‐13C‐decoupled 1H NMR spectra of VEGF” value in test [2] (baicalin‐related flavonoids of Figure 7 a) was “induced methionine perturbations”. With “&D‐Pro‐Trp‐Glu‐D‐Pro‐Trp‐Glu& (head to tail)”, the “VEGF binding affinity from titration experiments” value in test [2] (CSP titration, methyl‐13C‐Met‐labeled VEGF) was “low‐millimolar range”.
